Experimental data taken from ChEMBL document CHEMBL4765230, “Discovery of Orally Efficacious Phosphoinositide 3-Kinase δ Inhibitors with Improved Metabolic Stability” (J Med Chem, 2016).

Tests used:
[1] = Chemical stability of the compound at pH 2 phosphate buffer assessed as time required for 90% hydrolytic degradation at 100 ug/ml and 40 degreeC by UPLC-UV analysis; assay type: physicochemical; conditions: in the assay text read “10% hydrolytic degradation” for “90% hydrolytic degradation”, dose 100 µg/ml
How it was run: (§1)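 Compound diluted from acetonitrile or DMSO stock to 100 μg/mL final in 50 mM phosphate buffer, pH 2 (or pH 7), ionic strength 0.15 M NaCl, 40 °C in autosampler. Timed injections analysed by reverse-phase UPLC-UV (220 nm); pseudo-first-order kobs from ln c vs time; t50 and t90 calculated.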

[2] = Clearance in dog at 1 mg/kg, iv; assay type: ADME, organism-based, Canis lupus familiaris; conditions: in vivo
[3] = molecular target: PI3-kinase p110-alpha/p85-alpha (Homo sapiens, UniProt P42336); test: Inhibition of human full length PI3K p110alpha/p85alpha using […] as substrate measured after 30 mins by TR-FRET assay; assay type: protein-complex assay
Sequence of PI3-kinase p110-alpha/p85-alpha (P27986 whole entry): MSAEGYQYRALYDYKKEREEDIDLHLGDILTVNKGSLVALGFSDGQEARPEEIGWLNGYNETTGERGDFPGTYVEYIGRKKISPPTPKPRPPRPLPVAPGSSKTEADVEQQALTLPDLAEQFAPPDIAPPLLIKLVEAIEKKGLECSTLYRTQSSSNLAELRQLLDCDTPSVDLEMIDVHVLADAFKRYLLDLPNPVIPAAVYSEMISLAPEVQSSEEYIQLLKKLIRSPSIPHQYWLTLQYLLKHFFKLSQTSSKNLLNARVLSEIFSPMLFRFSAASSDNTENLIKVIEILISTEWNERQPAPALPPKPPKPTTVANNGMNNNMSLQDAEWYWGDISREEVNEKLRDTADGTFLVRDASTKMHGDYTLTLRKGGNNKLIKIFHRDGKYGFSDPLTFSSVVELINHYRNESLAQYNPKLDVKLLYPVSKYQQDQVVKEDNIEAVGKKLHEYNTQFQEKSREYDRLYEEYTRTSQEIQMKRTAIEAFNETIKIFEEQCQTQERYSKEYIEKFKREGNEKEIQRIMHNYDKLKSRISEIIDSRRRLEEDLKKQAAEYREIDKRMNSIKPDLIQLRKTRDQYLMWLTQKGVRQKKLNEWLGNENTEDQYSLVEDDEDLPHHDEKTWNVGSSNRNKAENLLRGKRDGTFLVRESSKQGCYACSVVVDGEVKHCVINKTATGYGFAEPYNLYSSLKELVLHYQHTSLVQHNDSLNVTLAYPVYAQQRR
Sequence of PI3-kinase p110-alpha/p85-alpha (P42336 whole entry): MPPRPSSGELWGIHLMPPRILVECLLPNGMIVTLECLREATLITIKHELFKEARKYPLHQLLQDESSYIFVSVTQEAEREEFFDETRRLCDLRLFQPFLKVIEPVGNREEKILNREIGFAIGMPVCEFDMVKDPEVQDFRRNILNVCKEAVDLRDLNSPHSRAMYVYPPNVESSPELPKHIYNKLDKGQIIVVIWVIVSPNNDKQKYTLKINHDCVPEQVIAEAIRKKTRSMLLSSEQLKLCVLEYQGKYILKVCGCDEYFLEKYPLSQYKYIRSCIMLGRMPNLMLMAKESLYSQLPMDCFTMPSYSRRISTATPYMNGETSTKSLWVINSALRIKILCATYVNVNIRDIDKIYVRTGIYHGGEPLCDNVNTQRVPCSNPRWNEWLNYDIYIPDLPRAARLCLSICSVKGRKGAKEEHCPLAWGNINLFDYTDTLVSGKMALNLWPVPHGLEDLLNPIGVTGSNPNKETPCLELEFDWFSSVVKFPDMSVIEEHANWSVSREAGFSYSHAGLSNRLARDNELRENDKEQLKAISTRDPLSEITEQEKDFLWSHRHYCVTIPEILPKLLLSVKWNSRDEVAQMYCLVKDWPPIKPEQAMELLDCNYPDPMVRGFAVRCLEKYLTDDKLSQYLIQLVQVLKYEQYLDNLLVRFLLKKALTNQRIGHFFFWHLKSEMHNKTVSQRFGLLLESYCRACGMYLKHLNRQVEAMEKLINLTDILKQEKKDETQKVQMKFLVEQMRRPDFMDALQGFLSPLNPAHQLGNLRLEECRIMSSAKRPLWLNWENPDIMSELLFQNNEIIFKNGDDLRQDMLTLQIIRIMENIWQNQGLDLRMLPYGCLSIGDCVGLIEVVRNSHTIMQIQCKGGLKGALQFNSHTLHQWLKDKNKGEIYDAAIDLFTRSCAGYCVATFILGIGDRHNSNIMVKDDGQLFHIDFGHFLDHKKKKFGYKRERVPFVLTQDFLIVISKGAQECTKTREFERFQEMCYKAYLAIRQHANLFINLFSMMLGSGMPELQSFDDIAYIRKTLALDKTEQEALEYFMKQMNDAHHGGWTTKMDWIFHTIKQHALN

[4] = Chemical stability of the compound at pH 2 phosphate buffer assessed as time required for 50% hydrolytic degradation at 100 ug/ml and 40 degreeC by UPLC-UV analysis; assay type: physicochemical; conditions: dose 100 µg/ml, read-out: Time (converted); how it was run: as §1
[5] = molecular target: T1, Phosphatidylinositol 4,5-bisphosphate 3-kinase catalytic subunit delta isoform (Homo sapiens, UniProt O00329); test: Inhibition of PI3Kdelta in human whole blood assessed as reduction in anti-FCepsilonR1 mAb-stimulated basophil activation preincubated for 60 mins followed by anti-FCepsilonR1 mAb stimulation and measured after 25 mins by flow cytometry analysis; assay type: tissue-based
T1 sequence (O00329 whole entry): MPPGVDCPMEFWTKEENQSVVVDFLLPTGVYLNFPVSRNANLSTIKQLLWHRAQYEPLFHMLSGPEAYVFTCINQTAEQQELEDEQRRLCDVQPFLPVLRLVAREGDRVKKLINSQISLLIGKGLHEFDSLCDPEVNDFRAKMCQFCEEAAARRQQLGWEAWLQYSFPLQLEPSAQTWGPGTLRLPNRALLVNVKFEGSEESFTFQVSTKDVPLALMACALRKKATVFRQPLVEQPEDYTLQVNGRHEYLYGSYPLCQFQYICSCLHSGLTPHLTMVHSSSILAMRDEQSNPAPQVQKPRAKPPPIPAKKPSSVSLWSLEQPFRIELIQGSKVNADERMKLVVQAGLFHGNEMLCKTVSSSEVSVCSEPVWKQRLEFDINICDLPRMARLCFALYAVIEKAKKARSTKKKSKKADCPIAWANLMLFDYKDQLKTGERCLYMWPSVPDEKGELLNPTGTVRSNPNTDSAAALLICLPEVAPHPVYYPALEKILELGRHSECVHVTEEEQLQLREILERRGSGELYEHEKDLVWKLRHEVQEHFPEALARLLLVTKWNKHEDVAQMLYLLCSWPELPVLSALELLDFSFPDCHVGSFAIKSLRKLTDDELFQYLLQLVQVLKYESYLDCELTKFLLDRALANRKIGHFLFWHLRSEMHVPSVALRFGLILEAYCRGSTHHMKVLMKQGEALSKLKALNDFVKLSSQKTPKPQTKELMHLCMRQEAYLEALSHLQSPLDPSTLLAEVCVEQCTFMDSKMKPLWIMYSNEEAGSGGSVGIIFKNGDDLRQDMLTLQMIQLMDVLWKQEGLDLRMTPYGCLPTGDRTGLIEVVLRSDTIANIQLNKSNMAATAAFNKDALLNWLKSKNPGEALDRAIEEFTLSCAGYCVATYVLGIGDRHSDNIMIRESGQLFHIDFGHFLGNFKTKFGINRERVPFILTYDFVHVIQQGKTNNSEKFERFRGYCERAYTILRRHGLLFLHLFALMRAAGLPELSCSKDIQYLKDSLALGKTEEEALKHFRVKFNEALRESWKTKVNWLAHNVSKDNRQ

[6] = Volume of distribution at steady state in dog at 1 mg/kg, iv; assay type: ADME, organism-based, Canis lupus familiaris; conditions: in vivo, read-out: Vdss
How it was run: (§2)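 Rats and dog received 1 mg/kg intravenously, formulated in 12% w/v Captisol in water. Volume of distribution was taken at steady state from the iv plasma profile. Three animals per dosing route.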

[7] = molecular target: Phosphatidylinositol 4,5-bisphosphate 3-kinase catalytic subunit gamma isoform (Homo sapiens, UniProt P48736); test: Inhibition of human full length PI3K p110gamma using […] as substrate measured after 30 mins by TR-FRET assay
Sequence of Phosphatidylinositol 4,5-bisphosphate 3-kinase catalytic subunit gamma isoform (P48736 whole entry, canonical isoform): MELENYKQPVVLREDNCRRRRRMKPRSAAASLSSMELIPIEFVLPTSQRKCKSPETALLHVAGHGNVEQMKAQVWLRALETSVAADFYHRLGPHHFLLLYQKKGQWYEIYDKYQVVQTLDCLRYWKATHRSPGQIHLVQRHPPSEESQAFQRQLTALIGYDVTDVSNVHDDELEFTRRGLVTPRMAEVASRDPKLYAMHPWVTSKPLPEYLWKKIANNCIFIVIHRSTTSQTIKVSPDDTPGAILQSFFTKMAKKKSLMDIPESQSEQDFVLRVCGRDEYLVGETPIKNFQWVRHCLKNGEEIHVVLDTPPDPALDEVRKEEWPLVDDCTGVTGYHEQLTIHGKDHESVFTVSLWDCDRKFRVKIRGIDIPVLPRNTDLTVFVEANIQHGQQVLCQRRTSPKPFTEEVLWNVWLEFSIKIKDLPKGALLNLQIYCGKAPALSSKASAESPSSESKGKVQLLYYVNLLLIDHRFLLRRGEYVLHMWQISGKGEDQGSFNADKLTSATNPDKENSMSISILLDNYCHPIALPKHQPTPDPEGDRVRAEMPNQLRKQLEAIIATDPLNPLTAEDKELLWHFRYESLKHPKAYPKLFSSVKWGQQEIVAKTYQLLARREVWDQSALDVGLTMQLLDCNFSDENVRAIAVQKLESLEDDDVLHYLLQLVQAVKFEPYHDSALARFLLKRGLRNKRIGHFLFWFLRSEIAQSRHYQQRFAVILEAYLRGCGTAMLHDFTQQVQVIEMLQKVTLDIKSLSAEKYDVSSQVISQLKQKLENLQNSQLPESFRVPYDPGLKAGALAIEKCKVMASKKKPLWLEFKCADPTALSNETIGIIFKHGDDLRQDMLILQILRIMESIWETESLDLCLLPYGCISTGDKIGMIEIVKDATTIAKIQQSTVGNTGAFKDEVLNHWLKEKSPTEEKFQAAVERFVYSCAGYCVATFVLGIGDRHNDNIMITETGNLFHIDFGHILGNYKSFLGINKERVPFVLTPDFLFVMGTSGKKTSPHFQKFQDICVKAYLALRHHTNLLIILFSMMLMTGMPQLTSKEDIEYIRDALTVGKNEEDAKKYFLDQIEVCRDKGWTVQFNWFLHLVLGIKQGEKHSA

PI3K p110 beta/p85 alpha = PI3K p110 beta/p85 alpha (Homo sapiens, UniProt P42338); test: Inhibition of recombinant human full-length N-terminal His-tagged PI3K p110beta/p85alpha using […] as substrate measured after 30 mins by TR-FRET assay; assay type: protein-complex assay
Sequence of PI3K p110 beta/p85 alpha (P27986 whole entry): as the sequence (P27986 whole entry) above
Sequence of PI3K p110 beta/p85 alpha (P42338 whole entry): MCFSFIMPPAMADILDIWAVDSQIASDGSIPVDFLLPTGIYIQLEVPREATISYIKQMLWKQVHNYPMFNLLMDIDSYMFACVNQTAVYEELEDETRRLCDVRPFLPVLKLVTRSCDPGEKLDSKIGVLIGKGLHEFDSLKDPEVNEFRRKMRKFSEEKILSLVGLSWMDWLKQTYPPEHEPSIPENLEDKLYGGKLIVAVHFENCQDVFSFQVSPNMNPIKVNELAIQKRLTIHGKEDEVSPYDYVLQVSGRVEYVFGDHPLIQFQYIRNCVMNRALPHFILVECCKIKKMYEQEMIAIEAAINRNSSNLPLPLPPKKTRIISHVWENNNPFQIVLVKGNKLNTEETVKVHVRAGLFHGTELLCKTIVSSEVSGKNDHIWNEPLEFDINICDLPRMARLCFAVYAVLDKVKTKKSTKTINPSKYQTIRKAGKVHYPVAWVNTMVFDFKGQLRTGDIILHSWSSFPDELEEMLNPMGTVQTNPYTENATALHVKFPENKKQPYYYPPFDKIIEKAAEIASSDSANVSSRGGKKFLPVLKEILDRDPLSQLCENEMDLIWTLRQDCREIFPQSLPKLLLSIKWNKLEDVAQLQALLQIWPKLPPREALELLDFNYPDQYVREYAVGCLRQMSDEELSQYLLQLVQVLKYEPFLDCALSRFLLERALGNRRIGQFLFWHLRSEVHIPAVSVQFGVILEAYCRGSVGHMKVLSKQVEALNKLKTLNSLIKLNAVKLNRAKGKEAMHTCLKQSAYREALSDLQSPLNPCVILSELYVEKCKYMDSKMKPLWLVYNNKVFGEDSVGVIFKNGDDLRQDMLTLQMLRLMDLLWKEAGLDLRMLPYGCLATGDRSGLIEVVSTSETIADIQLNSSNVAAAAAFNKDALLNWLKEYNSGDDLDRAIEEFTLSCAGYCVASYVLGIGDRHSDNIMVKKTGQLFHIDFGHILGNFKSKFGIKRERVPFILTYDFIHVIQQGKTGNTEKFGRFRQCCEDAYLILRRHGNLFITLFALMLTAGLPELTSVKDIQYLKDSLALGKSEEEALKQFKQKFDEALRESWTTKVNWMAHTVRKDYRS

[8] = Oral bioavailability in rat at 5 mg/kg; assay type: ADME, organism-based; conditions: in vivo
[9] = Volume of distribution at steady state in rat at 1 mg/kg, iv; assay type: ADME, organism-based; conditions: in vivo, read-out: Vdss; how it was run: as §2
[10] = Clearance in rat at 1 mg/kg, iv; assay type: ADME, organism-based; conditions: in vivo
[11] = Drug degradation at low pH; assay type: physicochemical; how it was run: as §1
[12] = molecular target: PI3-kinase p110-delta/p85-alpha (Homo sapiens, UniProt O00329); test: Inhibition of human full length PI3K p110delta/p85alpha using […] as substrate measured after 30 mins by TR-FRET assay; assay type: protein-complex assay
Sequence of PI3-kinase p110-delta/p85-alpha (P27986 whole entry, one chain of several): as the sequence (P27986 whole entry) above

[13] = Selectivity index, ratio of IC50 for inhibition of recombinant human full-length N-terminal His-tagged PI3K p110beta/p85alpha to IC50 for inhibition of human full length PI3K p110delta/p85alpha
[14] = Chemical stability assessed as time taken for hydrolytic degradation at pH 2; assay type: physicochemical; conditions: buffer; how it was run: as §1
[15] = Selectivity index, ratio of IC50 for inhibition of human full length PI3K p110gamma to IC50 for inhibition of human full length PI3K p110delta/p85alpha
[16] = Half life of the compound; assay type: physicochemical
[17] = Selectivity index, ratio of IC50 for inhibition of human full length PI3K p110alpha/p85alpha to IC50 for inhibition of human full length PI3K p110delta/p85alpha
[18] = Chemical stability of the compound under aqueous acidic condition; assay type: physicochemical; conditions: buffer; how it was run: as §1

Structure (SMILES)	Time [1] [h]	IC50 [3] [nM]	half-life at 100 ug/ml [4] [h]	EC50 [5] [nM]	IC50 [7] [nM]	IC50 (PI3K p110 beta/p85 alpha) [nM]	IC50 [12] [nM]	further results
C[C@H](Nc1nc(N)nc(N)c1C#N)c1nc2c(F)ccc(Cl)c2c(=O)n1-c1cncc(F)c1	2.9	3100	20	0.5	120	440		clearance [2]: 5.17 mL/min/kg; Vd [6]: 0.96 L/kg; bioavailability [8]: 46%; Vd [9]: 1.4 L/kg; clearance [10]: 17.7 mL/min/kg
C[C@H](Nc1nc(N)nc(N)c1C#N)c1nc2c(F)ccc(F)c2c(=O)n1-c1cccnc1		4020		11	940	770		
CC[C@H](Nc1nc(N)nc(N)c1C#N)c1nc2cccc(Cl)c2c(=O)n1-c1cccnc1	0.65		4.3					Drug degradation [11]: Active
C[C@H](Nc1nc(N)nc(N)c1C#N)c1nc2cccc(Cl)c2c(=O)n1-c1cncc(F)c1	0.5	4300	3.6	1.2	150	740	1.7	Drug degradation [11]: Active; Ratio IC50 [13]: 430
C[C@H](Nc1nc(N)nc(N)c1C#N)c1nc2c(Cl)cccc2c(=O)n1-c1cccnc1		3100		5	1100	390		
Cc1c(F)cncc1-n1c([C@H](C)Nc2nc(N)nc(N)c2C#N)nc2cccc(Cl)c2c1=O (stereo in doubt; 28)		10000			6900	1750	40	
CC[C@H](Nc1nc(N)nc(N)c1C#N)c1nc2c(F)ccc(Cl)c2c(=O)n1-c1cccnc1	2.8	1500	19	2	520	310	2	clearance [2]: 2.17 mL/min/kg; Vd [6]: 0.3 L/kg; bioavailability [8]: 37%; Vd [9]: 0.54 L/kg; clearance [10]: 5 mL/min/kg
Cc1ncccc1-n1c([C@H](C)Nc2nc(N)nc(N)c2C#N)nc2cccc(Cl)c2c1=O (stereo in doubt; 24)		6800			650	440		
Cc1ccncc1-n1c([C@H](C)Nc2nc(N)nc(N)c2C#N)nc2cccc(Cl)c2c1=O (stereo in doubt; 25)	3.5	880	23		70	21		Time [14]: > 3 h
C[C@H](Nc1nc(N)nc(N)c1C#N)c1nc2cccc(Cl)c2c(=O)n1-c1cncc(C2CC2)c1		10000		7	2300	2600		
Cc1ccncc1-n1c([C@H](C)Nc2nc(N)nc(N)c2C#N)nc2cccc(Cl)c2c1=O (stereo in doubt; 26)		9700			1300	370		
C[C@H](Nc1nc(N)nc(N)c1C#N)c1nc2cccc(Cl)c2c(=O)n1-c1cncc(C(F)(F)F)c1		10000		21	1300	4800	17	
Cc1ncccc1-n1c([C@H](C)Nc2nc(N)nc(N)c2C#N)nc2cccc(Cl)c2c1=O (stereo in doubt; 23)	3.1	1600	20		160	350	1.3	Time [14]: > 3 h
C[C@H](Nc1nc(N)nc(N)c1C#N)c1nc2cccc(Cl)c2c(=O)n1-c1ccccc1		240	358	0.3		9.4		Ratio IC50 [15]: 60; half-life [16]: 358 h; Ratio IC50 [17]: 2200; Stabilty [18]: Stable; Ratio IC50 [13]: 80
C[C@H](Nc1nc(N)nc(N)c1C#N)c1nc2cccc(F)c2c(=O)n1-c1cc(F)cc(F)c1			34					Ratio IC50 [15]: 180; half-life [16]: 34 h; Ratio IC50 [17]: 1900; Stabilty [18]: Stable; Ratio IC50 [13]: 650
COc1cncc(-n2c([C@H](C)Nc3nc(N)nc(N)c3C#N)nc3cccc(Cl)c3c2=O)c1		10000		3	830	3000		
C[C@H](Nc1nc(N)nc(N)c1C#N)c1nc2c(Cl)ccc(Cl)c2c(=O)n1-c1cccnc1	2.3	1300	15	0.9	330	76		
C[C@H](Nc1nc(N)nc(N)c1C#N)c1nc2cccc(Cl)c2c(=O)n1-c1cncc(C#N)c1		8700		4	700	3100	13	
N#Cc1c(N)nc(N)nc1N[C@H](c1nc2cccc(Cl)c2c(=O)n1-c1cccnc1)C1CC1	0.5		3.6					Drug degradation [11]: Active
C[C@H](Nc1nc(N)nc(N)c1C#N)c1nc2cccc(Cl)c2c(=O)n1-c1cncc(Cl)c1		8300		4	1200	1200		
